One data set deals with BCL-XL (Homo sapiens, UniProt Q07817). Kind of data set: BCL-XL degradation by western blot densitometry in SUP-T1 cells. The class given is cell-based. Particulars: read-out: DC50 (concentration that degraded 50% of BCL-XL protein), 24 hrs of DT2216, western blot densitometry. A general note: Immunoblotting shows a protein as a band on a membrane.
Data set [1] relates to T-ALL cell lines other than SUP-T1. Kind of data set: Cell cytotoxicity assay. It is filed as cell-based. As to conditions: Homo sapiens, SUP-T1, 48 h. The procedure, abridged: (§1)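 Human T-ALL lines grown in RPMI with 10% or 20% FBS at 37°C, 5% CO2. Plated 2×10^3–2×10^4 cells/well depending on doubling time, in quadruplicate. Test compound added from DMSO (≥1:1000 into medium) at varying concentrations; DMSO vehicle control. Exposure 48 h, then CCK-8 for 4 h at 37°C and A450 read. % survival derived; ≥3 independent experiments, mean ± SE.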

The conditions of data set [2]: intratumoral, T-ALL xenograft in immunodeficient mice ref 8; cited from earlier work.
The next data set has as its system PEER T-ALL cells. Kind of data set: Cell cytotoxicity assay. It is filed as cell-based. As to conditions: Homo sapiens, 48 h. The procedure, abridged: as §1
For the next data set, the system named is BCL-2 or MCL-1. The class given is cell-based, Human. In short, it runs like this: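 T-ALL cells were lysed before and after test-compound exposure. Western blots of 10 µg lysate were probed for BCL-2 and MCL-1, with β-actin as loading control. Band intensities were measured by densitometry and normalized to β-actin. Each blot was done twice with distinct protein preparations.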

Another data set relates to SUP-T1 T-ALL cells. Nature of the data set: Cell cytotoxicity assay. It is filed as cell-based, Human. The procedure, abridged:
as §1

The text below walks through data of PMC10405225 (Cancer chemotherapy and pharmacology, 2022).

The IC50 is the concentration that gives 50% inhibition. Low readings indicate greater potency in that assay, high ones weaker potency in that assay.

Sequence of BCL-XL (Q07817 whole entry): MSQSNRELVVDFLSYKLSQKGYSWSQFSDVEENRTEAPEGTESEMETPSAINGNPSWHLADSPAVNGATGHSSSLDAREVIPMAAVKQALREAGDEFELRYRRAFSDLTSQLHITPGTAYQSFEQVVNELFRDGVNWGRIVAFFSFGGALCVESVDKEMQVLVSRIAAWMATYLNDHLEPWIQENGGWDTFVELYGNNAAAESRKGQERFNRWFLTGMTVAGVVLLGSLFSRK

Take `Cc1ncsc1-c1ccc([C@H](C)NC(=O)[C@@H]2C[C@@H](O)CN2C(=O)[C@@H](NC(=O)CCCCCC(=O)N2CCN(CC[C@H](CSc3ccccc3)Nc3ccc(S(=O)(=O)NC(=O)c4ccc(N5CCN(CC6=C(c7ccc(Cl)cc7)CCC(C)(C)C6)CC5)cc4)cc3S(=O)(=O)C(F)(F)F)CC2)C(C)(C)C)cc1` [DT2216]: the DC50 at BCL-XL turned out to be 131 nM. Moreover, the half-inhibitory concentration (IC50) in data set [1] was below 800 nM; in the data set on PEER T-ALL cells, 305 nM; in the data set on SUP-T1 T-ALL cells (48 hrs) it was 1490 nM; with SUP-T1 T-ALL cells (Homo sapiens, SUP-T1, 48 h) it was above 800 nM. In data set [2], the “DT2216 level achieved within a T-ALL xenografted tumor in vivo” value was 800 nM. The “Induction of BCL-2 or MCL-1 expression by DT2216” value in the data set on BCL-2 or MCL-1 (any of the 13 T-ALL cell lines) is reported as “not induced”. Also, the “Change in BCL-2 or MCL-1 protein levels after exposure to DT2216” value in the data set on BCL-2 or MCL-1 (resistant SUP-T1 cells) is “no change”.
